Measured values: ChEMBL document CHEMBL1136010, “Synthesis and evaluation of indenopyrazoles as cyclin-dependent kinase inhibitors. 3. Structure activity relationships at C3(1,2)” (J Med Chem, 2002)

What was measured:
[1] = target: Cyclin-dependent kinase 2/cyclin E (Homo sapiens, UniProt P24941); assay: Inhibitory concentration against Cyclin-dependent kinase 2-cyclin E; assay type: protein-complex assay
[2] = target: Cyclin-dependent kinase 4/cyclin D1 (Homo sapiens, UniProt P11802); assay: Inhibitory concentration against Cyclin-dependent kinase 4-cyclin D1; assay type: protein-complex assay
How it was run: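 CDK4/cyclin D1 came from extracts of insect cells dually infected with baculovirus vectors. Reactions were started with 4 units of enzyme, run 15 min at room temperature, and stopped with EDTA. Product was captured on GSH-Sepharose and counted by scintillation.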

HCT-116 = assay: Inhibition of HCT116 colon carcinoma cell proliferation; assay type: functional, cell-based; conditions: Homo sapiens
How it was run: (§1)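 SRB colorimetric growth assay. Exponentially growing cells were seeded so they would undergo 3-5 doublings before reaching 85% confluence. Graded compound concentrations were added 18 h later, and cells were incubated 5 days at 37 °C in 5% CO2. Cells were fixed with cold TCA for 1 h at 4 °C, stained with 0.4% SRB in 1% acetic acid, solubilized in 10 mM Tris base, and OD read at 570 nm.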

B16 = assay: Inhibitory activity against B16-F1 cell line; assay type: functional, cell-based; conditions: Mus musculus
HT-1080 = assay: Inhibition of HT1080 cell proliferation; assay type: functional, cell-based; conditions: Homo sapiens; how it was run: as §1
[3] = target: Tyrosine-protein kinase ABL1 (Homo sapiens, UniProt P00519); assay: Inhibition of c-Abl tyrosine kinase
Protein kinase C (PKC) = assay: Inhibition of Protein kinase C; assay type: protein assay
NCI-H460 = assay: Inhibition of NCI-H460 cell proliferation; assay type: functional, cell-based; conditions: Homo sapiens; how it was run: as §1
AG1523 = assay: Effective concentration against normal human fibroblast cell line AG1523; assay type: functional, cell-based
How it was run: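 Normal human foreskin fibroblasts AG1523 were seeded at a density giving confluence and contact inhibition of growth. Graded compound concentrations were added 18 h later, and cells were incubated 6 days at 37 °C in 5% CO2. Death effects were scored by SRB colorimetry: cold TCA fixation, 0.4% SRB stain, Tris base solubilization, OD at 570 nm.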

MIA PaCa-2 = assay: Inhibition of MiaPaCa2 cell proliferation; assay type: functional, cell-based; conditions: Homo sapiens; how it was run: as §1
PC-3 = assay: Inhibition of PC3 cell proliferation; assay type: functional, cell-based; conditions: Homo sapiens; how it was run: as §1
[4] = target: cAMP-dependent protein kinase (PKA) (Homo sapiens, UniProt P22694+P17612+P22612); assay: Inhibition of Protein kinase A (PKA); assay type: protein assay
[5] = target: Cyclin-dependent kinase 1/cyclin B (Homo sapiens, UniProt P06493); assay: Inhibition of Cyclin-dependent kinase 1-cyclin B; assay type: protein-complex assay
HT-29 = assay: Inhibition of HT-29 cell proliferation; assay type: functional, cell-based; conditions: Homo sapiens; how it was run: as §1

Chain of Cyclin-dependent kinase 4/cyclin D1 (P11802 whole entry): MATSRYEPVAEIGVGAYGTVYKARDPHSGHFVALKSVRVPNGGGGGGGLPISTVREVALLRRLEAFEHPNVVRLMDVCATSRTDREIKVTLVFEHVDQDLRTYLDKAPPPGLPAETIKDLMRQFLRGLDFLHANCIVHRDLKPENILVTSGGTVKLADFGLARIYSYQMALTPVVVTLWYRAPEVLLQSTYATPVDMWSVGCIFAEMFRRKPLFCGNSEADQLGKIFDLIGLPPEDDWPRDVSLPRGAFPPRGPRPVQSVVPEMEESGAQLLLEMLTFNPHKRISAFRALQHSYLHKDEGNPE
Chain of Cyclin-dependent kinase 4/cyclin D1 (P24385 whole entry, further chain): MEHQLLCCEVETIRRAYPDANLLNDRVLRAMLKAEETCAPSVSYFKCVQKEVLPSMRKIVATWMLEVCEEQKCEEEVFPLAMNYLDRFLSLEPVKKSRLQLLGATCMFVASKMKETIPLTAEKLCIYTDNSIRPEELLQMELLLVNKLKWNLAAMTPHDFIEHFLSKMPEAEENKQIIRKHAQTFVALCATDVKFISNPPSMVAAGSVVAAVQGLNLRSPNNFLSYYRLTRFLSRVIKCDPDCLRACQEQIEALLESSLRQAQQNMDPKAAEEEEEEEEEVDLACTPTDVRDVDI
Chain of Tyrosine-protein kinase ABL1 (P00519 whole entry): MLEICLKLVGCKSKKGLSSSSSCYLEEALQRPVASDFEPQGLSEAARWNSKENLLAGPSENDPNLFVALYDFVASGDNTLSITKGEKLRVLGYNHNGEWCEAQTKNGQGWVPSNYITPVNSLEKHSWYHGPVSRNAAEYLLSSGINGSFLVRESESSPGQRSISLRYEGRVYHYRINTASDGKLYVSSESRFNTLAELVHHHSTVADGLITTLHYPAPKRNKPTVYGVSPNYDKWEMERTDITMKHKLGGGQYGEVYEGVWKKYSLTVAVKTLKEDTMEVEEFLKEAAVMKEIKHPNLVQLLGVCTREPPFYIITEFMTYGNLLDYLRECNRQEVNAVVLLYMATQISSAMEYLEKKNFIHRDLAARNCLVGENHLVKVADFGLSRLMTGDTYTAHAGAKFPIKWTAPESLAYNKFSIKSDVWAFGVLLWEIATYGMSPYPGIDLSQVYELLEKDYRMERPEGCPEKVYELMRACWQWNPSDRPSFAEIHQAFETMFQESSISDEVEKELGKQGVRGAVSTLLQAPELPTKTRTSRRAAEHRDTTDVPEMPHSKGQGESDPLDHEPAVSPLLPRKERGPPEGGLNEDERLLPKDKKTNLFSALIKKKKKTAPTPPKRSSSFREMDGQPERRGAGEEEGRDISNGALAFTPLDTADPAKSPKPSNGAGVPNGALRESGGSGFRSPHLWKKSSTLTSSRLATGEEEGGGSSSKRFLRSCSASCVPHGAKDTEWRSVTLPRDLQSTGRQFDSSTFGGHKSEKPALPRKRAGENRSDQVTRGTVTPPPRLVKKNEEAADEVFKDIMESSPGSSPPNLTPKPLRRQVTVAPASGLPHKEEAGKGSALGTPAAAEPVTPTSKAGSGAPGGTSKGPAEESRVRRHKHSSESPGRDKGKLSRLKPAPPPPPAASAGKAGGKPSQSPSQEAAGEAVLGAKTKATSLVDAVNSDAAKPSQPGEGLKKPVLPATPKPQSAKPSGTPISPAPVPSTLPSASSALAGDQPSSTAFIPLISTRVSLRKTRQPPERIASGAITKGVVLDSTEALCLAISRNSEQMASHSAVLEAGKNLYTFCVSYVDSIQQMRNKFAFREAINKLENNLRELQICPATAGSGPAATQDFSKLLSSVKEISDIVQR

Row | IC50 [1] [µM] | IC50 [2] [µM] | Compound | other results
1 | > 2.6 | > 2.6 | CC(=O)Nc1cccc2c1C(=O)c1c-2n[nH]c1-c1cc(Cl)sc1Cl | –
2 | 0.086 | 0.84 | NC(=O)Nc1cccc2c1C(=O)c1c-2n[nH]c1-c1ccco1 | –
3 | 0.48 | > 3.7 | CC(=O)Nc1cccc2c1C(=O)c1c-2n[nH]c1C1CC1 | –
4 | 0.042 | 0.19 | CN1CCN(CC(=O)Nc2cccc3c2C(=O)c2c-3n[nH]c2-c2ccc(N3CCOCC3)cc2)CC1 | –
5 | 0.015 | 0.007 | CN(C)c1ccc(-c2[nH]nc3c2C(=O)c2c(NC(=O)CN4CCC(CN)CC4)cccc2-3)cc1 | IC50 (HCT-116): 0.074 µM
6 | 0.048 | 0.34 | CC(C)c1[nH]nc2c1C(=O)c1c(NC(=O)CN3CCC(CN)CC3)cccc1-2 | –
7 | 0.77 | > 1.6 | CC(=O)Nc1cccc2c1C(=O)c1c-2n[nH]c1-c1cccnc1 | –
8 | – | 0.36 | NCC1CCN(CC(=O)Nc2cccc3c2C(=O)c2c-3n[nH]c2C2CCCCC2)CC1 | –
9 | 0.24 | 0.84 | CC(=O)Nc1cccc2c1C(=O)c1c(-c3ccccc3)n[nH]c1-2 | –
10 | > 1.7 | > 3.5 | CC(=O)Nc1cccc2c1C(=O)c1c(-c3ccco3)n[nH]c1-2 | –
11 | 1.5 | > 3.9 | CCc1[nH]nc2c1C(=O)c1c(NC(C)=O)cccc1-2 | –
12 | 0.037 | 0.12 | O=C(CN1CCOCC1)Nc1cccc2c1C(=O)c1c-2n[nH]c1-c1ccc(N2CCOCC2)cc1 | –
13 | 0.033 | 0.05 | CN(C)c1ccc(-c2[nH]nc3c2C(=O)c2c(NC(=O)CN4CCC(O)CC4)cccc2-3)cc1 | –
14 | 0.026 | 0.13 | Cn1ccc(-c2[nH]nc3c2C(=O)c2c(NC(N)=O)cccc2-3)c1 | IC50 (HCT-116): 0.064 µM
15 | 0.14 | > 0.81 | NC(=O)Nc1cccc2c1C(=O)c1c-2n[nH]c1C1CCCCC1 | –
16 | 0.12 | 0.34 | CSc1ccc(-c2[nH]nc3c2C(=O)c2c(NC(C)=O)cccc2-3)cc1 | –
17 | > 3.5 | > 3.5 | CC(=O)Nc1cccc2c1C(=O)c1c-2n[nH]c1CC(C)C | –
18 | 0.076 | 1.3 | CC(=O)Nc1cccc2c1C(=O)c1c-2n[nH]c1-c1ccncc1 | –
19 | 0.26 | > 3.1 | CC(=O)Nc1cccc2c1C(=O)c1c-2n[nH]c1-c1sccc1C | –

Row | IC50 [1] [µM] | IC50 [2] [µM] | Compound | other results
20 | 0.28 | 0.64 | CCc1ccc(-c2[nH]nc3c2C(=O)c2c(NC(C)=O)cccc2-3)cc1 | –
21 | 0.84 | > 3.7 | CC(=O)Nc1cccc2c1C(=O)c1c-2n[nH]c1C(C)C | –
22 | 0.026 | > 0.099 | NC(=O)C1CCN(CC(=O)Nc2cccc3c2C(=O)c2c-3n[nH]c2C2CC2)CC1 | IC50 (HCT-116): 0.12 µM
23 | 0.017 | 0.35 | Cc1ccsc1-c1[nH]nc2c1C(=O)c1c(NC(N)=O)cccc1-2 | IC50 (HCT-116): 0.14 µM
24 | 0.24 | 1.3 | CCc1[nH]nc2c1C(=O)c1c(NC(=O)CN3CCC(CN)CC3)cccc1-2 | –
25 | 0.036 | 0.11 | CN(C)c1ccc(-c2[nH]nc3c2C(=O)c2c(NC(=O)CN4CCOCC4)cccc2-3)cc1 | –
26 | 1.1 | > 3.2 | CC(=O)Nc1cccc2c1C(=O)c1c-2n[nH]c1C1CCCCC1 | –
27 | 11 | > 4.2 | CC(=O)Nc1cccc2c1C(=O)c1c-2n[nH]c1C | –
28 | 0.32 | 0.31 | CC(=O)Nc1cccc2c1C(=O)c1c-2n[nH]c1-c1ccc(N(C)C)cc1 | –
29 | 0.16 | 0.49 | CC(=O)Nc1cccc2c1C(=O)c1c(-c3ccc(C)cc3)n[nH]c1-2 | –
30 | 0.013 | 0.057 | NC(=O)Nc1cccc2c1C(=O)c1c(-c3csc(Cl)c3)n[nH]c1-2 | IC50 (B16): 0.2 µM; IC50 (HT-1080): 0.49 µM; IC50 [3]: > 60 µM; IC50 (Protein kinase C (PKC)): > 58 µM; IC50 (HCT-116): 0.13 µM; IC50 (NCI-H460): 0.24 µM; EC50 (AG1523): > 29 µM; IC50 (MIA PaCa-2): 0.26 µM; IC50 (PC-3): 0.69 µM; IC50 [4]: > 58 µM; IC50 [5]: 0.044 µM; IC50 (HT-29): > 2.9 µM
31 | 0.085 | 0.11 | O=C(CN1CCC(O)CC1)Nc1cccc2c1C(=O)c1c-2n[nH]c1-c1ccc(N2CCOCC2)cc1 | –
32 | 0.014 | 0.013 | COc1ccc(-c2[nH]nc3c2C(=O)c2c(NC(=O)CN4CCC(CN)CC4)cccc2-3)cc1 | –
33 | 0.011 | 0.15 | NC(=O)Nc1cccc2c1C(=O)c1c-2n[nH]c1-c1cccs1 | IC50 (HCT-116): 0.041 µM
34 | 0.061 | > 1.5 | Cc1cc(-c2[nH]nc3c2C(=O)c2c(NC(N)=O)cccc2-3)c(C)s1 | –
35 | 0.98 | > 3.5 | CC(=O)Nc1cccc2c1C(=O)c1c-2n[nH]c1C(C)(C)C | –
36 | > 0.13 | > 2.6 | CCc1[nH]nc2c1C(=O)c1c(NC(=O)CN3CCC(C(N)=O)CC3)cccc1-2 | –
37 | 0.026 | 0.018 | NCC1CCN(CC(=O)Nc2cccc3c2C(=O)c2c-3n[nH]c2-c2ccc(N3CCOCC3)cc2)CC1 | IC50 (HCT-116): 0.11 µM
38 | > 0.4 | > 0.58 | CCOc1ccc(-c2[nH]nc3c2C(=O)c2c(NC(C)=O)cccc2-3)cc1 | –

Row | IC50 [1] [µM] | IC50 [2] [µM] | Compound | other results
39 | > 0.56 | > 2.8 | CCCCc1ccc(-c2[nH]nc3c2C(=O)c2c(NC(C)=O)cccc2-3)cc1 | –
40 | 0.18 | 4.5 | CC(=O)Nc1cccc2c1C(=O)c1c-2n[nH]c1-c1cccs1 | –
41 | 0.021 | > 1.3 | CC(C)c1n[nH]c2c1C(=O)c1c(NC(=O)CN3CCC(C(N)=O)CC3)cccc1-2 | IC50 (HCT-116): 0.29 µM
42 | 0.9 | 0.68 | CC(=O)Nc1cccc2c1C(=O)c1c-2n[nH]c1-c1ccc(N2CCCCC2)cc1 | –
43 | > 2.5 | > 2.5 | CC(=O)Nc1cccc2c1C(=O)c1c-2n[nH]c1-c1ccc(Oc2ccccc2)cc1 | –
44 | > 3.7 | > 3.7 | CCCc1[nH]nc2c1C(=O)c1c(NC(C)=O)cccc1-2 | –
45 | 0.013 | 0.053 | Cc1ccc(-c2[nH]nc3c2C(=O)c2c(NC(N)=O)cccc2-3)s1 | IC50 (HCT-116): 0.029 µM
46 | 0.53 | 2.3 | CC(=O)Nc1cccc2c1C(=O)c1c-2n[nH]c1-c1ccc(O)cc1 | –
47 | 0.084 | > 1.9 | CC(C)c1[nH]nc2c1C(=O)c1c(NC(N)=O)cccc1-2 | –
48 | 0.49 | 1.9 | CCCc1ccc(-c2[nH]nc3c2C(=O)c2c(NC(C)=O)cccc2-3)cc1 | –
49 | 0.14 | 1.4 | NC(=O)Nc1cccc2c1C(=O)c1c-2n[nH]c1C1CC1 | –
50 | 0.036 | > 0.57 | NC(=O)C1CCN(CC(=O)Nc2cccc3c2C(=O)c2c-3n[nH]c2C2CCCCC2)CC1 | –
51 | 0.29 | > 2 | CCc1[nH]nc2c1C(=O)c1c(NC(N)=O)cccc1-2 | –
52 | 0.009 | 0.067 | NC(=O)Nc1cccc2c1C(=O)c1c-2n[nH]c1-c1ccsc1 | IC50 (HCT-116): 0.36 µM
53 | > 3.5 | > 3.5 | CCCCc1[nH]nc2c1C(=O)c1c(NC(C)=O)cccc1-2 | –
54 | 0.37 | 0.86 | CC(=O)Nc1cccc2c1C(=O)c1c-2n[nH]c1-c1ccc(N2CCOCC2)cc1 | –
55 | 0.13 | 0.3 | CCOC(=O)c1ccc(-c2[nH]nc3c2C(=O)c2c(NC(N)=O)cccc2-3)s1 | –
56 | 0.029 | 0.055 | CN1CCN(CC(=O)Nc2cccc3c2C(=O)c2c-3n[nH]c2-c2ccc(N(C)C)cc2)CC1 | –
57 | 0.055 | 0.43 | NCC1CCN(CC(=O)Nc2cccc3c2C(=O)c2c-3n[nH]c2C2CC2)CC1 | –
